Measurements from publication PMC3458512 (Organic & biomolecular chemistry, 2012).

Columns and labels:
[1] = target: T. cruzi farnesyl pyrophosphate synthase (TcFPPS) (Trypanosoma cruzi, UniProt Q8WS26); assay: TcFPPS enzymatic activity inhibition assay; assay type: biochemical; conditions: read-out: IC50 TcFPPS; recombinant enzyme
[2] = target: T. gondii farnesyl pyrophosphate synthase (TgFPPS) (Toxoplasma gondii, UniProt Q197X6); assay type: biochemical; conditions: read-out: IC50 TgFPPS
[3] = test system: T. gondii tachyzoites; assay: T. gondii tachyzoites growth assay; assay type: cell-based, Toxoplasma gondii; conditions: read-out: IC50 T. gondii tachyzoites; growth inhibition of tachyzoites
[4] = test system: T. cruzi amastigotes; assay: T. cruzi amastigotes assay; assay type: cell-based, Trypanosoma cruzi
Method in brief: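 Vero cells gamma-irradiated (2,000 Rads), seeded at 3.4 × 10^4/well in RPMI + 10% FBS, overnight at 35 °C, 7% CO2. Infected 5 h with 3.4 × 10^5 tdTomato-expressing CL-strain trypomastigotes/well, washed, then serial test compound dilutions in quadruplicate. Controls were uninfected, drug-only and untreated-infected wells, plus benznidazole reference at 3.5 and 1.5 μM. Fluorescence read day 3 post-infection; IC50 by non-linear regression.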

[5] = test system: T. cruzi; conditions: in vivo; cited from earlier work

| Compound | IC50 [1] | IC50 [2] | IC50 [3] | IC50 ([4]; Trypanosoma cruzi, Vero, 72 h, read-out: IC50 T. cruzi amastigotes) | growth inhibition of T. cruzi intracellular amastigotes ([4]; at 10 μM) | survival of T. cruzi-infected mice [5] |
| --- | --- | --- | --- | --- | --- | --- |
| CCCCCCCCCC(F)(P(=O)(O)O)P(=O)(O)O [Compound 44, 1-(Fluoro-n-decylidene)-1,1-bisphosphonic acid] | > 1 µM | 0.06 ± 0.006 µM | > 10 µM |  |  |  |
| CC(F)(P(=O)(O)O)P(=O)(O)O [Compound 36, 1-(Fluoroethylidene)-1,1-bisphosphonic acid] | > 1 µM | > 10 µM | > 10 µM |  |  |  |
| O=C(Cn1ccnc1[N+](=O)[O-])NCc1ccccc1 [benznidazole, reference compound] |  |  |  | 2.77 ± 0.488 µM |  |  |
| CCC(F)(P(=O)(O)O)P(=O)(O)O [Compound 37, 1-(Fluoro-n-propylidene)-1,1-bisphosphophonic acid] | > 1 µM | > 10 µM | > 10 µM |  |  |  |
| O=P(O)(O)C(F)P(=O)(O)O [Compound 35, 1-(Fluoromethylene)-1,1-bisphosphonic acid] | > 1 µM | > 10 µM | > 10 µM |  |  |  |
| CCCCCCCCC(F)(P(=O)(O)O)P(=O)(O)O [Compound 43, 1-(Fluoro-n-nonylidene)-1,1-bisphosphonic acid] | > 1 µM | 0.035 ± 0.019 µM | 2.67 µM |  | 13% at 10 μM |  |
| CCCCC(F)(P(=O)(O)O)P(=O)(O)O [Compound 39, 1-(Fluoro-n-pentylidene)-1,1-bisphosphonic] | > 1 µM | 3.42 ± 1.67 µM | > 10 µM |  |  |  |
| CCCCCC(F)(P(=O)(O)O)P(=O)(O)O [Compound 40, 1-(Fluoro-n-hexylidene)-1,1-bisphosphonic acid] | > 1 µM | 0.16 ± 0.078 µM | > 10 µM |  |  |  |
| O=P(O)(O)C(O)(Cc1cccnc1)P(=O)(O)O [Risedronate, risedronate] |  |  |  |  |  | significantly increase survival |
| CCCC(F)(P(=O)(O)O)P(=O)(O)O [Compound 38, 1-(Fluoro-n-butylidene)-1,1-bisphosphonic acid] | > 1 µM | > 10 µM | > 10 µM |  |  |  |
| CCCCCCCC(F)(P(=O)(O)O)P(=O)(O)O [Compound 42, 1-(Fluoro-n-octylidene)-1,1-bisphosphonic acid] | > 1 µM | 0.616 ± 0.259 µM | > 10 µM |  |  |  |
| CCCCCCC(F)(P(=O)(O)O)P(=O)(O)O [Compound 41, 1-(Fluoro-n-heptylidene)-1,1-bisphosphonic acid] | > 1 µM | 0.241 ± 0.12 µM | > 10 µM |  |  |  |
